Measured values reported in ChEMBL document CHEMBL4152210, “Design, synthesis, anti-lung cancer activity, and chemosensitization of tumor-selective MCACs based on ROS-mediated JNK pathway activation and NF-κB pathway inhibition” (Eur J Med Chem, 2018).
Active and inactive are the calls of the source. The rule behind the calls is not given here.

Legend:
[1] = system: A549; test: Cytotoxicity against human A549 cells assessed as reduction in cell viability after 72 hrs by MTT assay; assay type: functional, cell-based; details: A549, 72 h
Outline: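 Cells in RPMI 1640 with 10% heat-inactivated FBS and penicillin/streptomycin at 37 °C, 5% CO2. Seeded at 4000 per well, adhered overnight, then exposed to graded compound concentrations in triplicate wells for 72 h. MTT (5 mg/mL stock) added for 4 h, dissolved in DMSO, A490 read. IC50 is the concentration reducing viability by 50% versus untreated control.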

[2] = Selectivity index, ratio of IC50 for human HL7702 cells to IC50 for human H460 cells; assay type: toxicity
Outline: (§1)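 Selectivity index taken as the logarithm of the ratio of the HL7702 IC50 to the cancer-line IC50. […] Not calculated when an IC50 was lacking.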

[3] = Selectivity index, ratio of IC50 for human HL7702 cells to IC50 for human A549 cells; assay type: toxicity; outline: as §1
[4] = system: A549; test: Induction of apoptosis in human A549 cells assessed as increase in Bax level at 1 to 10 uM after 24 hrs by Western blot analysis; assay type: functional, cell-based
Outline: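 A549 treated at 1, 5 or 10 µM, or with BMS345541 (20 µM), for 24 h. Cleaved PARP and Bax detected by western blot (10% SDS-PAGE, PVDF, 5% milk block, HRP secondary).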

[5] = molecular target: Mitogen-activated protein kinase 8/9 (Homo sapiens) (UniProt P45983+P45984); test: Induction of JNK 1/2 phosphorylatyion in human A549 cells after 6 hrs by Western blot analysis; assay type: cell-based
Outline: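 A549 exposed at 10 µM for varying times, or at various concentrations for 6 h. Inhibition arms pretreated 1 h with SP600125 (10 µM) or NAC (5 mM) before 10 µM for 6 h. Lysates run on 10% SDS-PAGE and transferred to PVDF. p-JNK probed, GAPDH as loading control.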

[6] = system: A549; test: Chemosensitization activity in human A549 cells assessed as inhibition of clonogenic growth at 0.5 uM in presence of 0.25 uM cisplatin incubated for 2 days followed by replacement of growth media and measured after 8 days by crystal violet staining-based assay relative to control; assay type: functional
Outline: (§2)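 A549 seeded at 1000 cells per well in 6-well plates, exposed to drug alone or combined with cisplatin or 5-Fu over a concentration series. Drug-containing medium replaced after 2 days. After a further 8 days, fixed with 1% methanol/1% formaldehyde and stained with 0.5% crystal violet. Percent inhibition at each concentration calculated relative to control.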

[7] = system: A549; test: Chemosensitization activity in human A549 cells assessed as inhibition of clonogenic growth at 1 uM in presence of 0.74 uM cisplatin incubated for 2 days followed by replacement of growth media and measured after 8 days by crystal violet staining-based assay relative to control; assay type: functional; outline: as §2

Mitogen-activated protein kinase 8/9 (Homo sapiens), sequence (P45983 whole entry, looked up): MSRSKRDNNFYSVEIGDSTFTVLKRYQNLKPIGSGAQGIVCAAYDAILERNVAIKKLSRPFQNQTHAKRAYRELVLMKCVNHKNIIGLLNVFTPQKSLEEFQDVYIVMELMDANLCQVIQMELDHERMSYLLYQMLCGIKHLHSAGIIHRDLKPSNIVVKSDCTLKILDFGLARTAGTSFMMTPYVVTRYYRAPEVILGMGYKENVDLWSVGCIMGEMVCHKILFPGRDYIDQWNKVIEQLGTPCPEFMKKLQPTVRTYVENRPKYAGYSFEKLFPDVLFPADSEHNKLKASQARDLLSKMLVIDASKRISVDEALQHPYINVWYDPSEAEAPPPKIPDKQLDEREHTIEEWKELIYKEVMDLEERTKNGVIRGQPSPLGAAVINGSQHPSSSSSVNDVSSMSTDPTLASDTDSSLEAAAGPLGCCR
Mitogen-activated protein kinase 8/9 (Homo sapiens), sequence (P45984 whole entry, looked up): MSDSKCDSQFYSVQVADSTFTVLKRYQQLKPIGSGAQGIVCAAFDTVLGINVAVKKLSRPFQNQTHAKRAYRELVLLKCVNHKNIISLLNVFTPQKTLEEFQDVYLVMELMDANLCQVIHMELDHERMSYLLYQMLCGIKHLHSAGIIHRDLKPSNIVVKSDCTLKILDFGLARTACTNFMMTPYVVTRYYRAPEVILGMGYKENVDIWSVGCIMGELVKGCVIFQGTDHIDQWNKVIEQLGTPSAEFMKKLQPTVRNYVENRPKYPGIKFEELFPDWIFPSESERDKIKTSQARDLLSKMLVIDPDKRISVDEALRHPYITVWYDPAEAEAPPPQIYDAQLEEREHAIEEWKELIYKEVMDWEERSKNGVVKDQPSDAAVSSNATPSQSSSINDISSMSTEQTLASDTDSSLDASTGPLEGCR

COc1cc(/C=C2\CN(C)C/C(=C\c3cc(OC)c(OC)c(OC)c3)C2=O)cc(OC)c1OC
IC50 [1]: 1700 nM | log(RatioIC50) [2]: 1.42 | log(RatioIC50) [3]: 1.19 | Activity [4]: Active | Activity [5]: Dose-dependent effect | inhibition (INH) [6]: 59% | inhibition (INH) [7]: 97%
